Published values gathered from unrelated publications.
Each line is one published result; the experiments were not run side by side.
Read-out: metabolic stability
Host: mouse

Compound | system | conditions | half-life [min]
O=c1c2cc(Cl)ccc2[nH]c(=S)n1Cc1cccnc1 | liver microsomes | 1 µM, pH 7.4 | 27
C[C@@H]1CNC[C@H](C)[C@@]1(O)c1ccc(-c2ccnc3[nH]cc(F)c23)cc1 | liver microsomes |  | 49
O=C1CCC(N2Cc3cc(C4CCN(Cc5ccccc5)CC4)ccc3C2=O)C(=O)N1 (stereo not shown) | liver microsomes | 1 µM | > 60
NC(=NCCC[C@@H](C(=O)NCc1ccccc1)n1cc(-c2ccc(-c3ccccc3)cc2)nn1)c1ccc([N+](=O)[O-])o1 | liver microsomes |  | 120
CC(C)n1ncc2c(C(=O)NCC3(C)CNC3)cc(C3CC3)nc21 | liver microsomes |  | > 145
C[C@@H]1CNC[C@H](C)[C@@]1(O)c1ccc(-c2ccnc3[nH]cc(F)c23)cc1Cl | liver microsomes |  | 9.1
CCN(CC)CCNC(=O)c1c(C)[nH]c(/C=C2\C(=O)Nc3ccc(F)cc32)c1C | liver microsomes |  | 17
NS(=O)(=O)c1nnc(NC(=O)C2CCCC3(CCCCC3)C2)s1 (stereo not shown) | liver microsomes |  | 58.8
Cc1cc(-c2ccnc3[nH]cc(F)c23)cc(F)c1[C@@]1(O)[C@H](C)CN(C)C[C@@H]1C | liver microsomes |  | 1.7
Nc1nnc(-c2ccccc2O)cc1N1CCN(Cc2ccc(N3CCC(CN4CCN(c5ccc6c(c5)C(=O)N(C5CCC(=O)NC5=O)C6=O)CC4)CC3)c(F)c2)CC1 (stereo not shown) | liver microsomes | 1 mM | 59
Cc1[nH]c(C)c(S(=O)(=O)Nc2ccc(C(F)(F)F)c(Cl)c2)c1C(=O)N1CCC(F)(F)C1 | liver microsomes |  | 11.7
O=c1c2cc(Cl)c(CO)cc2[nH]c(=S)n1Cc1cccnc1 | liver microsomes | 1 µM, pH 7.4 | 29.5
OCc1ccc(-c2nn(Cc3ccccc3)c3ccccc23)o1 | hepatocytes |  | 1.89
C=CCn1c(=O)c2cnc(Nc3ccc(N4CCN(C)CC4)cc3)nc2n1-c1ccc2c(n1)[C@@](O)(CC)CC2 | hepatocytes |  | 91
NC1=NN(c2ccc(Oc3ccccc3)c(S(=O)(=O)O)c2)C(=O)C1 | liver microsomes | 1 µM | 51.2
O=c1c2ccc(Oc3ccc(OC(F)(F)F)cc3)cc2[nH]c2ccc(F)c(Cl)c12 | liver microsomes | 1 µM, pH 7.4 | > 60

Compound | system | conditions | half-life [min]
O=C(Oc1coc(CSc2ncccn2)cc1=O)c1ccc([N+](=O)[O-])cc1 | liver microsomes |  | < 1
CC(C)(C)OC(=O)N1CCC(Oc2ccc3c(=O)c4c(F)cc(Cl)cc4[nH]c3c2)C1 (stereo not shown) | liver microsomes | 1 µM, pH 7.4 | > 60
CC(C)C(=O)OCc1cc2[nH]c(=S)n(Cc3cccnc3)c(=O)c2cc1Cl | liver microsomes | 1 µM, pH 7.4 | < 5
CCN(CC)CCCOc1ccc2c(=O)c3c([nH]c2c1)CCCC3 | liver microsomes | 1 µM, pH 7.4 | > 60
Cc1cc(-c2ccnc3[nH]cc(F)c23)cc(F)c1[C@@]1(O)[C@H](C)CN(C(C)C)C[C@@H]1C | liver microsomes |  | 1.5
O=c1c2c([nH]c3c(Oc4ccc(OC(F)(F)F)cc4)cccc13)CCCC2 | liver microsomes | 1 µM, pH 7.4 | > 60
Cc1cc(-c2ccnc3[nH]cc(F)c23)ccc1[C@@]1(O)[C@H](C)CNC[C@@H]1C | liver microsomes |  | 8
O=c1c2ccc(OCc3ccc(OC(F)(F)F)cc3)cc2[nH]c2cc(Cl)cc(F)c12 | liver microsomes | 1 µM, pH 7.4 | > 60
Cc1ccc(CCC(=O)Nc2nnc(S(N)(=O)=O)s2)cc1 | liver microsomes |  | > 120
O=c1c2c([nH]c3cc(OCc4ccc(OC(F)(F)F)cc4)ccc13)CCCC2 | liver microsomes | 1 µM, pH 7.4 | > 60
C[C@@H]1CNC[C@H](C)[C@@]1(O)c1ccc(-c2ccnc3[nH]cc(F)c23)cc1F | liver microsomes |  | 30.1
CCN(CC)CCOc1ccc2c(=O)c3c([nH]c2c1)CCCC3 | liver microsomes | 1 µM, pH 7.4 | > 60
CCN(CC)CCNC(=O)c1c(C)[nH]c(/C=C2\C(=O)Nc3ccc(F)cc32)c1C | liver microsomes | 1 µM, pH 7.4 | 14
O=c1c2cccc(Oc3ccc(OC(F)(F)F)cc3)c2[nH]c2cc(Cl)cc(F)c12 | liver microsomes | 1 µM, pH 7.4 | > 60
O=c1c2cc(Cl)ncc2[nH]c(=S)n1Cc1cccnc1 | liver microsomes | 1 µM, pH 7.4 | 89.7
